Assay outcomes (PubChem BioAssay)
Pf Dd2 growth – P. falciparum Dd2 growth inhibition; AID 1159554; SYBR Green, 72 h; stronger effect = lower value; actives 2.3% (n = 94,000); activity change, % at 10 µM; in the data active = activity change below about -80%; inconclusive = no clear call, values can overlap the other calls
IDH1 mut inh – blocks human IDH1 R132H reductase activity | O75874 | diaphorase/resazurin fluorescence, 60 min | inhibition, % at 10 µM | actives 0.18% (n = 70,000); in the data active = inhibition above about 34%; inconclusive = no clear call, values can overlap the other calls; inactive = below about 11%;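 also: 0% = DMSO and 100% = no enzyme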
Target sequence (O75874 whole entry R132H): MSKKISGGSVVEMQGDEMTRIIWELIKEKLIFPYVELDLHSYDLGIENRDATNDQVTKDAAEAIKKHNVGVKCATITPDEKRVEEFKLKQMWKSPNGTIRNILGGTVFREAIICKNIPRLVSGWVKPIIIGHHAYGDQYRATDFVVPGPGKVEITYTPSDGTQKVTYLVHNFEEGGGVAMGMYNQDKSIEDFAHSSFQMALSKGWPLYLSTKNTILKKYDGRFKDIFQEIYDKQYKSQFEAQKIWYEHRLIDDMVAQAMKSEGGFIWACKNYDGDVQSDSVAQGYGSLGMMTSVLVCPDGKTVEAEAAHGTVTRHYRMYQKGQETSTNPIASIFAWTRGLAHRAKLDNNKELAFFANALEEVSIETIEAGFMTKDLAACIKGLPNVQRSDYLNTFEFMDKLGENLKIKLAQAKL
T cruzi growth – blocks T. cruzi growth in NIH3T3 culture. inhibition, % at 8.34 µM. AID 624255. T. cruzi beta-gal in NIH3T3, GalScreen luminescence, 90 h. actives 5.9% (n = 77,000);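 active = mean inhibition above about 93%, with at least 55% of replicates each passing it, limit read from the data, passing the limit was not always enough; inconclusive = only one of those two conditions holds; inactive = neither condition holds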
GASC1 inh – KDM4C (human) demethylase inhibition; Q9H3R0; GST-KDM4C 2-372, H3K9me3 peptide, LANCE TR-FRET; inhibition, % at 12.5 µM; actives 0.15% (n = 96,000); AID 720574;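 active = mean replicate inhibition above about 25%, with at least 55% of replicates also reaching it, limit read from the data, passing the limit was not always enough; inconclusive = only one of those two conditions met; inactive = neither condition met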
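Compound: one test concentration per compound; Material: GST-GASC-1 enzyme fragment 2-372; Amount: GASC-1 enzyme at 10 nM final in reaction; Also added: H3K9me3 peptide substrate, Fe(II), 2-oxoglutarate; Technique: LANCE TR-FRET; Times: 30 min demethylation and 1 h detection at room temperature.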
Active calls of the source: *; ? = inconclusive; nt = no result shown. Only some compounds are listed: those with a hit (about 5.8% of all), similar ones and a draw of the others.

SMILES | Pf Dd2 growth | IDH1 mut inh | T cruzi growth | GASC1 inh
CCCNC(=O)C[C@@H]1C[C@H]2c3cc(NC(=O)CC4CC4)ccc3O[C@H]2[C@@H](CO)O1 | 16 | 0 | -17 | 0
COc1cccc(S(=O)(=O)N(C)C[C@H]2OCc3ccccc3-c3c(n(C)c4ccccc34)C(=O)N([C@@H](C)CO)C[C@H]2C)c1 | -75 | 0 | 74 | -3
C[C@H]1CN([C@@H](C)CO)C(=O)c2cc(-c3cncnc3)cnc2O[C@H]1CN(C)C(=O)CN1CCOCC1 | 19 | 0 | nt | 2
O=C(CN1C2=NCCN2c2ccccc21)c1ccc(Cl)cc1Cl | nt | -4 | nt | nt
CN(CC(=O)Nc1ccccc1C(=O)N1CCCCC1)S(=O)(=O)c1ccc2ccccc2c1 | nt | 0 | nt | nt
O=C(C1CCCC1)N1CC2(C1)[C@@H](c1ccccc1)[C@H](CO)N2Cc1ccc(Cl)cc1 | -85* | nt | nt | 1
C[C@H]1CN([C@@H](C)CO)C(=O)c2c(c3ccccc3n2C)-c2ccccc2CO[C@H]1CN(C)C(=O)c1cc(Cl)cc(Cl)c1 | -88* | nt | nt | -2
COc1ccc2c3c(n(C)c2c1)[C@@H](CO)NCC31CCN(Cc2ccc(-c3ccccn3)cc2)CC1 | -88* | nt | nt | 0
Cc1ccc(C(C)C)cc1OCC(O)Cn1c(C)nc2ccccc21 (stereo not given) | nt | 3 | nt | nt
C[C@@H]1CN([C@@H](C)CO)C(=O)c2cccc(NC(=O)Nc3ccccc3)c2O[C@@H]1CN(C)C(=O)Nc1ccccc1 | -91* | nt | 59 | 0
C[C@@H]1CCCCO[C@H](CN(C)Cc2ccc(Cl)c(Cl)c2)[C@@H](C)CN([C@@H](C)CO)C(=O)c2cc(NC(=O)Cc3ccccc3)ccc2O1 | -86* | 1 | 75 | -1
O=S(=O)(Cc1ccccc1)N1CCCCN2[C@H](CO)[C@@H](c3ccc(-c4cncnc4)cc3)[C@@H]2C1 | -9 | nt | 65 | -1
COc1ccccc1C#Cc1ccc([C@@H]2[C@@H](C#N)N(C(=O)C3CCCCC3)[C@H]2CO)cc1 | -91* | nt | 85 | nt
COc1cccc(CN2CC3(CN(CC4CCOCC4)C3)c3c([nH]c4cc(OC)ccc34)[C@H]2CO)c1 | -83* | nt | nt | -3
COc1ccc(S(=O)(=O)Nc2ccc3c(c2)CC(=O)N([C@@H](C)CO)C[C@H](C)[C@@H](CN(C)Cc2ccc(C(=O)Nc4ccccc4N)cc2)O3)cc1 | -88* | 0 | nt | -2
C[C@H](CO)N1C[C@H](C)[C@@H](CN(C)C(=O)C2CC2)Oc2cc(C#Cc3ccccc3)ccc2S1(=O)=O | -64 | 1 | 51 | 0
C/C=C/c1ccc2c(c1)O[C@H](CN(C)S(=O)(=O)c1ccccc1OC)[C@H](C)CN([C@@H](C)CO)S2(=O)=O | nt | 2 | 24 | -2
COc1ccc(NC(=O)Nc2cccc3c2O[C@H](CN(C)C(=O)Nc2ccccc2)[C@@H](C)CN([C@H](C)CO)C3=O)cc1 | -4 | 0 | -15 | 0
O=C(NCCCn1ccnc1)c1cc(-c2ccc(Br)cc2)nc2ccccc12 | nt | 42* | nt | nt
C[C@@H]1CCCCO[C@H](CN(C)Cc2ccc(C(F)(F)F)cc2)[C@@H](C)CN([C@@H](C)CO)C(=O)c2cc(NC(=O)Cc3ccccc3)ccc2O1 | -89* | nt | 6 | -1
Cc1cccc(OCC(=O)Nc2cccc(-c3nc4cc(C)ccc4o3)c2)c1 | nt | 0 | nt | nt
C[C@H]1CN([C@@H](C)CO)C(=O)c2cccc(NC(=O)Nc3cccc4ccccc34)c2O[C@H]1CN(C)C(=O)NC1CCCCC1 | -85* | -1 | 53 | -4
C[C@H]1CN([C@@H](C)CO)C(=O)c2cccc(NC(=O)c3ccc(-c4nccs4)cc3)c2O[C@@H]1CN(C)Cc1ccc(C(=O)Nc2ccccc2N)cc1 | -90* | nt | 104* | 1
Cc1ccc(C(=O)c2oc3ccccc3c2NC(=O)c2cc3ccccc3oc2=O)cc1F | nt | 0 | nt | nt
COc1cccc(C#Cc2ccc3c(c2)O[C@@H](CN(C)C(C)=O)[C@H](C)CN([C@H](C)CO)S3(=O)=O)c1 | -58 | -8 | 74 | -1
C[C@H](CO)N1C[C@H](C)[C@@H](CN(C)Cc2ccc(C(=O)Nc3ccccc3N)cc2)Oc2ccc(NC(=O)Nc3ccc(C(F)(F)F)cc3)cc2C1=O | -90* | 0 | -206 | -1
COc1ccc(CN(C)C[C@@H]2OCCCC[C@@H](C)Oc3ccc(NC(=O)NC(C)C)cc3C(=O)N([C@H](C)CO)C[C@H]2C)cc1 | -2 | 68* | 37 | ?
